How the values were obtained:
[1] = Ratio of drug level in rat brain to plasma at 0.5 mg/kg, iv after 2 hrs; type: ADME, organism-based; details: brain and plasma, read-out: BPR
Summary of the method: (§1)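 Rats given 0.5 mg/kg iv in 10% DMA + 10% Solutol HS15 + 80% saline, or for some compounds 10% DMA + 10% Solutol HS15 + 80% (30% (2-hydroxypropyl)-β-cyclodextrin in saline). Brain:plasma and CSF:plasma ratios taken at 0.5 and 2 h; quantification limit 1.00 ng/mL.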

[2] = Ratio of drug level in rat cerebrospinal fluid to plasma at 0.5 mg/kg, iv after 2 hrs; type: ADME, organism-based, CSF/Plasma; details: cerebrospinal fluid and plasma
[3] = Ratio of drug level in rat brain to plasma at 0.5 mg/kg, iv after 0.5 hrs; type: ADME, organism-based; details: brain and plasma, read-out: BPR; summary of the method: as §1
[4] = Volume of distribution at steady state in rat at 0.5 mg/kg, iv; type: ADME, organism-based; details: in vivo, read-out: Vdss
[5] = Ratio of drug level in rat cerebrospinal fluid to plasma at 0.5 mg/kg, iv after 0.5 hrs; type: ADME, organism-based, CSF/Plasma; details: cerebrospinal fluid and plasma; summary of the method: as §1
[6] = Oral bioavailability in rat; type: ADME, organism-based; details: in vivo
[7] = Apparent permeability across apical to basolateral side of human Caco2 cells; type: ADME, cell-based; details: Caco-2
Summary of the method: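 Caco-2 monolayer; apparent permeability measured in the apical-to-basolateral direction, with efflux ratio also reported.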

Work on `Cc1cc(C#N)cc(-c2cc(-n3cccn3)ncn2)c1` yielded a Kp at 2 h [1] of 1.9, a Kp at 2 h [2] of 0.01 and a Kp at 0.5 h [3] of 1.7. The Vd [4] was 2.5 L/kg and the Kp at 0.5 h [5] was 0.02.

Compound `N#Cc1cc(Cl)cc(-c2cc(-c3ccccn3)ncn2)c1` has a Kp at 2 h [1] of 1.9, a Kp at 0.5 h [3] of 1.7 and a Vd [4] of 4.4 L/kg. The Kp at 0.5 h [5] was 0.01.

`N#Cc1cc(C#N)cc(-c2cc(-c3ccc(F)cn3)ncn2)c1` gave a Kp at 2 h [1] of 8.2, a Kp at 2 h [2] of 0.07 and a Kp at 0.5 h [3] of 5.5. For the same compound, the Vd [4] was 3.3 L/kg and the Kp at 0.5 h [5] was 0.04.

For `N#Cc1cc(Cl)cc(-c2cc(-c3ccc(F)cn3)ncn2)c1`, the Kp at 2 h [1] was 2.7, the bioavailability [6] was 100% and the Kp at 0.5 h [3] was 2.9. It also gave a Vd [4] of 3.7 L/kg, a Kp at 0.5 h [5] of 0.01 and a Papp A→B [7] of 13 ×10⁻⁶ cm/s.

For `N#Cc1ccc(-c2cc(-c3cc(Cl)cc(C#N)c3)ncn2)nc1`, the Kp at 2 h [1] was 6.7, the Kp at 0.5 h [3] was 4.7 and the Vd [4] was 4.9 L/kg. It also gave a Kp at 0.5 h [5] of 0.01.
